Laboratory results published in ChEMBL document CHEMBL1629431, “Synthesis and antitumor activity of some 2, 3-disubstituted quinazolin-4(3H)-ones and 4, 6- disubstituted- 1, 2, 3, 4-tetrahydroquinazolin-2H-ones” (2010).

Tests used:
Type in all cases: functional
CCRF-CEM = test: Growth inhibition of human CCRF-CEM cells at 10 uM after 48 hrs by coulter counter method; settings: read-out: GI
Summary of the method: (§1)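 Single high-dose NCI 60-cell-line panel screen across nine tumor subpanels. Test solutions (0.2 mL) were added in duplicate to wells holding 1.8 mL of culture at 6 × 10⁴ cells/mL. Controls got PBS and DMSO at identical dilutions. Incubation was 48 h at 37 °C in humidified 5% CO₂. Cells were diluted 10-fold in saline, Coulter-counted and dilution-corrected. Results were expressed as percent growth inhibition versus control.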

M14 = test: Growth inhibition of human M14 cells at 10 uM after 48 hrs by coulter counter method; settings: M14, 48 h, read-out: GI; summary of the method: as §1
KM12 = test: Growth inhibition of human KM12 cells at 10 uM after 48 hrs by coulter counter method; settings: KM12, 48 h, read-out: GI; summary of the method: as §1
OVCAR-8 = test: Growth inhibition of human OVCAR8 cells at 10 uM after 48 hrs by coulter counter method; settings: OVCAR-8, 48 h, read-out: GI; summary of the method: as §1
NCI-H226 = test: Growth inhibition of human NCI-H226 cells at 10 uM after 48 hrs by coulter counter method; settings: NCI-H226, 48 h, read-out: GI; summary of the method: as §1
COLO 205 = test: Growth inhibition of human COLO205 cells at 10 uM after 48 hrs by coulter counter method; settings: COLO 205, 48 h, read-out: GI; summary of the method: as §1
UACC-62 = test: Growth inhibition of human UACC62 cells at 10 uM after 48 hrs by coulter counter method; settings: UACC-62, 48 h, read-out: GI; summary of the method: as §1
T47D = test: Growth inhibition of human T47D cells at 10 uM after 48 hrs by coulter counter method; settings: read-out: GI; summary of the method: as §1
MOLT-4 = test: Growth inhibition of human MOLT4 cells at 10 uM after 48 hrs by coulter counter method; settings: MOLT-4, 48 h, read-out: GI; summary of the method: as §1
NCI-H522 = test: Growth inhibition of human NCI-H522 cells at 10 uM after 48 hrs by coulter counter method; settings: NCI-H522, 48 h, read-out: GI; summary of the method: as §1
OVCAR-4 = test: Growth inhibition of human OVCAR4 cells at 10 uM after 48 hrs by coulter counter method; settings: OVCAR-4, 48 h, read-out: GI; summary of the method: as §1
MDA-MB-468 = test: Growth inhibition of human MDA-MB-468 cells at 10 uM after 48 hrs by coulter counter method; settings: MDA-MB-468, 48 h, read-out: GI; summary of the method: as §1
MCF7 = test: Growth inhibition of human MCF7 cells at 10 uM after 48 hrs by coulter counter method; settings: MCF7, 48 h, read-out: GI; summary of the method: as §1
HL-60(TB) = test: Growth inhibition of human HL-60(TB) cells at 10 uM after 48 hrs by coulter counter method; settings: HL-60, 48 h, read-out: GI
Summary of the method: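 Part of the NCI 60-cell-line single-high-dose panel. Cells were seeded at 6 × 10⁴ cells/mL with test solution in duplicate wells, alongside PBS/DMSO controls at identical dilutions. Plates were held 48 h at 37 °C in a humidified 5% CO₂ incubator. Cells were then diluted 10-fold in saline and counted by Coulter counter, with counts corrected for dilution. Results are percent growth of treated cells, reported as GI %.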

SR = test: Growth inhibition of human SR cells at 10 uM after 48 hrs by coulter counter method; settings: read-out: GI; summary of the method: as §1
SK-OV-3 = test: Growth inhibition of human SKOV3 cells at 10 uM after 48 hrs by coulter counter method; settings: SK-OV-3, 48 h, read-out: GI; summary of the method: as §1
U-251 = test: Growth inhibition of human U251 cells at 10 uM after 48 hrs by coulter counter method; settings: U-251, 48 h, read-out: GI; summary of the method: as §1
A549 = test: Growth inhibition of human A549 cells at 10 uM after 48 hrs by coulter counter method; settings: A549, 48 h, read-out: GI; summary of the method: as §1
NCI-H23 = test: Growth inhibition of human NCI-H23 cells at 10 uM after 48 hrs by coulter counter method; settings: NCI-H23, 48 h, read-out: GI; summary of the method: as §1
SF-268 = test: Growth inhibition of human SF268 cells at 10 uM after 48 hrs by coulter counter method; settings: SF-268, 48 h, read-out: GI; summary of the method: as §1
HOP-92 = test: Growth inhibition of human HOP92 cells at 10 uM after 48 hrs by coulter counter method; settings: HOP-92, 48 h, read-out: GI; summary of the method: as §1
SNB-75 = test: Growth inhibition of human SNB75 cells at 10 uM after 48 hrs by coulter counter method; settings: SNB-75, 48 h, read-out: GI; summary of the method: as §1
786-0 = test: Growth inhibition of human 786-0 cells at 10 uM after 48 hrs by coulter counter method; settings: 786-0, 48 h, read-out: GI; summary of the method: as §1
SF-539 = test: Growth inhibition of human SF539 cells at 10 uM after 48 hrs by coulter counter method; settings: SF-539, 48 h, read-out: GI; summary of the method: as §1
PC-3 = test: Growth inhibition of human PC3 cells at 10 uM after 48 hrs by coulter counter method; settings: PC-3, 48 h, read-out: GI; summary of the method: as §1
SK-MEL-2 = test: Growth inhibition of human SK-MEL-2 cells at 10 uM after 48 hrs by coulter counter method; settings: SK-MEL-2, 48 h, read-out: GI; summary of the method: as §1
HCT-116 = test: Growth inhibition of human HCT116 cells at 10 uM after 48 hrs by coulter counter method; settings: HCT-116, 48 h, read-out: GI; summary of the method: as §1
MDA-MB-231 = test: Growth inhibition of human MDA-MB-231 cells at 10 uM after 48 hrs by coulter counter method; settings: MDA-MB-231, 48 h, read-out: GI; summary of the method: as §1
SN12C = test: Growth inhibition of human SN12C cells at 10 uM after 48 hrs by coulter counter method; settings: read-out: GI; summary of the method: as §1
UO-31 = test: Growth inhibition of human UO31 cells at 10 uM after 48 hrs by coulter counter method; settings: UO-31, 48 h, read-out: GI; summary of the method: as §1
IGROV-1 = test: Growth inhibition of human IGROV1 cells at 10 uM after 48 hrs by coulter counter method; settings: IGROV-1, 48 h, read-out: GI; summary of the method: as §1
[1] = Growth inhibition of human Hs 578T cells at 10 uM after 48 hrs by coulter counter method; settings: read-out: GI; summary of the method: as §1
SK-MEL-28 = test: Growth inhibition of human SK-MEL-28 cells at 10 uM after 48 hrs by coulter counter method; settings: SK-MEL-28, 48 h, read-out: GI; summary of the method: as §1

Measured: inhibition of growth at 10 µM

COc1ccc(C(=O)CSc2nc3ccccc3c(=O)n2-c2ccc(OC)cc2)cc1
30.8%: MDA-MB-468 | A549
70.3%: CCRF-CEM
< 30%: NCI-H522
30.3%: UO-31
43%: HL-60(TB)
34.9%: SR
49.4%: MOLT-4
30%: all other assays above
